Experimental data pooled from the literature.
APC: Adenomatous polyposis coli protein (APC, Homo sapiens, UniProt P25054)
AVPR2: Vasopressin V2 receptor (AVPR2, Homo sapiens, UniProt P30518)
Palmitoyl-protein thioesterase 1: Palmitoyl-protein thioesterase 1 (Homo sapiens, UniProt P50897)
HTR1E: 5-hydroxytryptamine receptor 1E (HTR1E, Homo sapiens, UniProt P28566)
CSNK1A1/CRBN: Cereblon/Casein kinase I alpha (CSNK1A1/CRBN, Homo sapiens, UniProt P48729+Q96SW2)

Cc1nc2n(c(=O)c1CCN1CCC(c3noc4cc(F)ccc34)CC1)CCCC2O (stereo not drawn)
Kd (RNA cytidine acetyltransferase (Homo sapiens, UniProt Q9H0A0); binding, ITC): 12.8 µM

CSc1nccc(C(=O)N[C@@H](CCC(=O)O)C(=O)N[C@@H](Cc2ccc3ccccc3c2)C(=O)N[C@@H](CC(C)C)C(=O)N[C@@H]2C[C@H]2c2ccccc2)n1
Kd (APC; binding, SPR): 0.38 µM

CCCCCCCC/C=C\CCCCCCCC(=O)O
Kd (Myoglobin (MB, Homo sapiens, UniProt P02144, K46M); binding, absorbance): 13.1 µM

CC(C)C[C@H](NC(=O)[C@H](CC1CC1)NC(=O)[C@H](CCC(=O)O)NC(=O)c1ccncn1)C(=O)NC1CC1c1ccccc1 (stereo partly drawn)
Kd (APC; binding, SPR): 32 µM

CC1=NN(/C(=N/c2nnc(C)s2)Nc2ccc(C)c(C)c2)C(c2cccnc2)S1 (stereo not drawn)
EC50 (AVPR2; cAMP, positive allosteric modulator): > 50 µM

OC(c1cc(C(F)(F)F)nc2c(C(F)(F)F)cccc12)C1CCCCN1 (stereo not drawn)
Kd (Palmitoyl-protein thioesterase 1; binding, MST): 0.226 µM

CCN1CCC[C@H]1CNC(=O)c1c(O)c(Cl)cc(Cl)c1OC
EC50 (HTR1E; G protein activation, agonist, BRET): 0.49 µM

CC(C)C[C@H](NC(=O)[C@H](Cc1ccc2ccccc2c1)NC(=O)[C@H](CCC(=O)O)NC(=O)c1cccc(Br)c1)C(=O)NC1CC1c1ccccc1 (stereo partly drawn)
IC50 (APC; ligand displacement, FP): 11.2 µM

CC1=NN(/C(=N/c2nnc(C)s2)Nc2ccc(C)c(C)c2)C(c2cc(F)c(F)c(F)c2)S1 (stereo not drawn)
EC50 (AVPR2; cAMP, positive allosteric modulator): > 50 µM

Cc1cc(C(C)(C)C)c(O)c(C)c1CC1=NCCN1
EC50 (HTR1E; G protein activation, agonist, BRET): 0.516 µM

CC(C)C[C@H](NC(=O)[C@H](Cc1ccccc1)NC(=O)[C@H](CCC(=O)O)NC(=O)c1ccncn1)C(=O)NC1CC1c1ccccc1 (stereo partly drawn)
Kd (APC; binding, SPR): 67 µM

CC1=NN(/C(=N/c2nnc(C)s2)Nc2ccc(C)c(C)c2)C(c2ccc(C(F)(F)F)cc2)S1 (stereo not drawn)
EC50 (AVPR2; cAMP, positive allosteric modulator): > 50 µM

CC(C)=CCNc1ncnc2c1ncn2[C@@H]1O[C@H](CO)[C@@H](O)[C@H]1O
EC50 (Adenosine receptor A3 (ADORA3, Homo sapiens, UniProt P0DMS8, L264F); G protein activation, agonist): 3.4 µM

NC(=O)N[C@@H](CCC(=O)O)C(=O)O
Kd (Palmitoyl-protein thioesterase 1; binding, MST): 1.27 µM

CSc1ncc(Br)c(C(=O)N[C@@H](CCC(=O)O)C(=O)N[C@@H](Cc2ccc3ccccc3c2)C(=O)N[C@@H](CC(C)C)C(=O)NC2CC2c2ccccc2)n1 (stereo partly drawn)
Kd (APC; binding, SPR): 0.58 µM

CCc1ccc(/N=C(/Nc2nnc(C)s2)N2N=C(C)SC2c2ccc(C)cc2)cc1 (stereo not drawn)
EC50 (AVPR2; cAMP, positive allosteric modulator): 15.8 µM

O=C1c2ccccc2S(=O)(=O)N1CCCCN1CCN(c2ncccn2)CC1
EC50 (HTR1E; G protein activation, agonist, BRET): 0.628 µM

CN1Cc2c(N)cccc2C(=O)N1C1CCC(=O)NC1=O (stereo not drawn)
DC50 (CSNK1A1/CRBN; protein level, degrader, luciferase): > 10 µM

CC1=NN(/C(=N\c2ccccc2C)Nc2nnc(C)s2)C(c2ccc(C)cc2)S1 (stereo not drawn)
EC50 (AVPR2; cAMP, positive allosteric modulator): 20.8 µM

Nc1nnc(-c2ccccc2O)cc1N1CCN(Cc2ccc(OCCOCCNc3cccc4c3C(=O)N(C3CCC(=O)NC3=O)C4=O)c(F)c2)CC1 (stereo not drawn)
DC50 (SWI/SNF-related matrix-associated actin-dependent regulator of chromatin subfamily A member 2 (SMARCA2, Homo sapiens, UniProt P51531); protein level, degrader, western blot): 0.064 µM

N#C[C@@]12C[C@@H]1[C@@H](n1cnc3c(N[C@@H](C4CCC4)C4CC4)nc(I)nc31)[C@H](O)[C@@H]2O
Ki (Adenosine receptor A3 (ADORA3, Homo sapiens, UniProt P0DMS8); ligand displacement, radioligand): > 1 µM

O=C(CCCCCN1CCN(c2ccccc2-c2ccccc2)CC1)NC1CCCc2ccccc21 (stereo not drawn)
EC50 (HTR1E; G protein activation, agonist, BRET): 1.75 µM

CC1=NN(/C(=N/c2nnc(C)s2)Nc2ccc(C)c(C)c2)C(c2ccc(-c3ccccc3C(F)(F)F)cc2)S1 (stereo not drawn)
EC50 (AVPR2; cAMP, positive allosteric modulator): 36 µM

CC(C)C[C@H](NC(=O)[C@H](Cc1ccc2ccccc2c1)NC(=O)[C@H](CCC(=O)O)NC(=O)c1cccc([N+](=O)[O-])c1)C(=O)NC1CC1c1ccccc1 (stereo partly drawn)
IC50 (APC; ligand displacement, FP): 41.7 µM

CCCN1C[C@H](CSC)C[C@@H]2c3cccc4[nH]cc(c34)C[C@H]21
EC50 (HTR1E; G protein activation, agonist, BRET): 1.9 µM

CC(C)C[C@H](NC(=O)[C@H](Cc1ccc2ccccc2c1)NC(=O)[C@H](CCC(=O)O)NC(=O)c1ccnc(F)c1)C(=O)NC1CC1c1ccccc1 (stereo partly drawn)
IC50 (APC; ligand displacement, FP): 42.7 µM

C=CCN1C[C@H](C(=O)N(CCCN(C)C)C(=O)NCC)C[C@@H]2c3cccc4[nH]cc(c34)C[C@H]21
EC50 (HTR1E; G protein activation, agonist, BRET): 1.72 µM

CN1CCN(Cc2ccc(CNc3cccc4c3CN(C)N(C3CCC(=O)NC3=O)C4=O)cc2)CC1 (stereo not drawn)
DC50 (CSNK1A1/CRBN; protein level, degrader, luciferase): 0.092 µM

COc1cccc(C(=O)N[C@@H](CCC(=O)O)C(=O)N[C@@H](Cc2ccc3ccccc3c2)C(=O)N[C@@H](CC(C)C)C(=O)NC2CC2c2ccccc2)c1 (stereo partly drawn)
IC50 (APC; ligand displacement, FP): 38.9 µM

CC1=NN(/C(=N/c2nnc(C)s2)Nc2ccc(C)c(C)c2)C(c2ccsc2)S1 (stereo not drawn)
EC50 (AVPR2; cAMP, positive allosteric modulator): > 50 µM

CN(C)c1ncnc2c1ncn2[C@@H]1O[C@H](CO)[C@@H](O)[C@H]1O
EC50 (Adenosine receptor A3 (ADORA3, Homo sapiens, UniProt P0DMS8, L264Q); G protein activation, agonist): 3.5 µM

[H]/N=C(\N/C(=N/[H])Nc1ccc(Cl)cc1)NC(C)C
Kd (Palmitoyl-protein thioesterase 1; binding, MST): 0.808 µM

CC1=NN(/C(=N/c2nnc(C)s2)Nc2ccc(C)c(C)c2)C(c2cc(F)c(F)c(F)c2F)S1 (stereo not drawn)
EC50 (AVPR2; cAMP, positive allosteric modulator): > 50 µM
